≈ marks a conversion by molar mass, not a printed value.
How the values were obtained:
Type in all cases: functional
Staphylococcus aureus [1] = assay: Antibacterial activity against Staphylococcus aureus at 100 ug/disk after 24 hrs by disk diffusion method; conditions: read-out: IZ
Method in brief: (§1)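 Agar disc diffusion on nutrient agar with NCIM bacteria. 6 mm sterile paper discs moistened with compound in DMSO (100 or 200 μg/disc) placed on pre-inoculated plates. Incubated at 37 °C; growth-inhibition zone diameter measured after 24 h. Chloramphenicol control.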

Staphylococcus aureus [2] = assay: Antibacterial activity against Staphylococcus aureus at 200 ug/disk after 24 hrs by disk diffusion method; conditions: read-out: IZ; method in brief: as §1
Bacillus subtilis [3] = assay: Antibacterial activity against Bacillus subtilis at 100 ug/disk after 24 hrs by disk diffusion method; conditions: read-out: IZ; method in brief: as §1
Bacillus subtilis [4] = assay: Antibacterial activity against Bacillus subtilis at 200 ug/disk after 24 hrs by disk diffusion method; conditions: read-out: IZ; method in brief: as §1
Klebsiella pneumoniae [5] = assay: Antibacterial activity against Klebsiella pneumoniae at 100 ug/disk after 24 hrs by disk diffusion method; conditions: read-out: IZ; method in brief: as §1
Klebsiella pneumoniae [6] = assay: Antibacterial activity against Klebsiella pneumoniae at 200 ug/disk after 24 hrs by disk diffusion method; conditions: read-out: IZ; method in brief: as §1
Proteus vulgaris [7] = assay: Antibacterial activity against Proteus vulgaris at 100 ug/disk after 24 hrs by disk diffusion method; conditions: read-out: IZ; method in brief: as §1
Proteus vulgaris [8] = assay: Antibacterial activity against Proteus vulgaris at 200 ug/disk after 24 hrs by disk diffusion method; conditions: read-out: IZ; method in brief: as §1
Fusarium solani [9] = assay: Antifungal activity against Fusarium solani at 100 ug/disk after 48 hrs by disk diffusion method; conditions: read-out: IZ
Method in brief: (§2)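 Fungi from NCIM on nutrient agar plates, pre-inoculated. 6 mm paper discs carrying 100 or 200 μg compound in DMSO applied. Plates incubated at 37 °C and inhibition zone diameter measured at 48 h. Ketoconazole control.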

Fusarium solani [10] = assay: Antifungal activity against Fusarium solani at 200 ug/disk after 48 hrs by disk diffusion method; conditions: read-out: IZ; method in brief: as §2
Curvularia lunata [11] = assay: Antifungal activity against Curvularia lunata at 100 ug/disk after 48 hrs by disk diffusion method; conditions: read-out: IZ; method in brief: as §2
Curvularia lunata [12] = assay: Antifungal activity against […] lunata at 200 ug/disk after 48 hrs by disk diffusion method; conditions: read-out: IZ; method in brief: as §2
Aspergillus niger [13] = assay: Antifungal activity against Aspergillus niger at 100 ug/disk after 48 hrs by disk diffusion method; conditions: read-out: IZ; method in brief: as §2
Aspergillus niger [14] = assay: Antifungal activity against Aspergillus niger at 200 ug/disk after 48 hrs by disk diffusion method; conditions: read-out: IZ; method in brief: as §2
Staphylococcus aureus [15] = assay: Antibacterial activity against Staphylococcus aureus after 24 hrs by microdilution susceptibility assay
Method in brief: (§3)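 Bacterial strains from NCIM. Broth microdilution: stocks at 800 μg/ml in DMSO, two-fold dilutions 400, 200, 100 ... 6.25 μg/ml, wells inoculated with bacterial suspension, 36 °C for 24 h. MIC = lowest concentration with no turbidity (no visible growth). Chloramphenicol as reference.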

Bacillus subtilis [16] = assay: Antibacterial activity against Bacillus subtilis after 24 hrs by microdilution susceptibility assay; method in brief: as §3
Klebsiella pneumoniae [17] = assay: Antibacterial activity against Klebsiella pneumoniae after 24 hrs by microdilution susceptibility assay; method in brief: as §3
Proteus vulgaris [18] = assay: Antibacterial activity against Proteus vulgaris after 24 hrs by microdilution susceptibility assay; method in brief: as §3
Fusarium solani [19] = assay: Antifungal activity against Fusarium solani after 48 hrs by microdilution susceptibility assay
Method in brief: (§4)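 Fungal strains from NCIM. Microdilution: stocks at 800 μg/ml in DMSO, two-fold dilutions 400 down to 6.25 μg/ml, wells inoculated with fungal suspension, incubated 36 °C for 48 h. MIC read as lowest concentration without turbidity. Ketoconazole reference.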

Curvularia lunata [20] = assay: Antifungal activity against Curvularia lunata after 48 hrs by microdilution susceptibility assay; method in brief: as §4
Aspergillus niger [21] = assay: Antifungal activity against Aspergillus niger after 48 hrs by microdilution susceptibility assay; method in brief: as §4
[22] = Antioxidant activity assessed as inhibition of nitric oxide production at 100 uM
Method in brief: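 Sodium nitroprusside ([…]) in phosphate buffer pH 7.4 incubated with 100 μM compound (dioxane/methanol) at 25 °C for 120 min; solvent-only control. Aliquots mixed 1:1 with Griess reagent (1% sulfanilamide, 0.1% N-naphthylethylenediamine, 2% phosphoric acid). Absorbance at 546 nm, triplicate.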

[23] = tested on: Radical scavenging activity; assay: Antioxidant activity assessed as DPPH radical scavenging activity at 100 uM
Method in brief: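 Compound (100 μM) added to 100 μM DPPH in dioxane/ethanol. Kept at ambient temperature 20 min, then absorbance read at 517 nm. Percent DPPH scavenging taken from difference between test and control.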

[24] = Antioxidant activity assessed as increase in reducing power at 100 uM
Method in brief: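 Oyaizu method. Compound at 100 μM in methanol mixed with 0.2 M phosphate buffer pH 6.6 and 1% potassium ferricyanide, 50 °C for 20 min. 10% TCA added, then centrifuged 3000 rpm for 10 min. Upper layer mixed with water and 0.1% FeCl3; absorbance read at 700 nm.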

O=S(=O)(CC1=NCCS1)c1c[nH]cc1S(=O)(=O)c1ccc(Cl)cc1
zone of inhibition at 100 µg/disc (Staphylococcus aureus [1]): 32 mm
zone of inhibition at 200 µg/disc (Staphylococcus aureus [2]): 34 mm
zone of inhibition at 100 µg/disc (Bacillus subtilis [3]): 33 mm
zone of inhibition at 200 µg/disc (Bacillus subtilis [4]): 35 mm
zone of inhibition at 100 µg/disc (Klebsiella pneumoniae [5]): 27 mm
zone of inhibition at 200 µg/disc (Klebsiella pneumoniae [6]): 29 mm
zone of inhibition at 100 µg/disc (Proteus vulgaris [7]): 29 mm
zone of inhibition at 200 µg/disc (Proteus vulgaris [8]): 30 mm
zone of inhibition at 100 µg/disc (Fusarium solani [9]): 35 mm
zone of inhibition at 200 µg/disc (Fusarium solani [10]): 38 mm
zone of inhibition at 100 µg/disc (Curvularia lunata [11]): 36 mm
zone of inhibition at 200 µg/disc (Curvularia lunata [12]): 41 mm
zone of inhibition at 100 µg/disc (Aspergillus niger [13]): 34 mm
zone of inhibition at 200 µg/disc (Aspergillus niger [14]): 38 mm
MIC (Staphylococcus aureus [15]): 25 µg/mL (≈ 61.7 µM)
MIC (Bacillus subtilis [16]): 12.5 µg/mL (≈ 30.9 µM)
MIC (Klebsiella pneumoniae [17]): 50 µg/mL (≈ 123 µM)
MIC (Proteus vulgaris [18]): 50 µg/mL (≈ 123 µM)
MIC (Fusarium solani [19]): 50 µg/mL (≈ 123 µM)
MIC (Curvularia lunata [20]): 12.5 µg/mL (≈ 30.9 µM)
MIC (Aspergillus niger [21]): 25 µg/mL (≈ 61.7 µM)
inhibition [22]: 41.4%
inhibition [23]: 40.5%
inhibition [24]: 40.4%

O=S(=O)(CC1=NCCS1)c1c[nH]cc1S(=O)(=O)c1ccccc1
zone of inhibition at 100 µg/disc (Staphylococcus aureus [1]): 29 mm
zone of inhibition at 200 µg/disc (Staphylococcus aureus [2]): 30 mm
zone of inhibition at 100 µg/disc (Bacillus subtilis [3]): 30 mm
zone of inhibition at 200 µg/disc (Bacillus subtilis [4]): 32 mm
zone of inhibition at 100 µg/disc (Klebsiella pneumoniae [5]): 23 mm
zone of inhibition at 200 µg/disc (Klebsiella pneumoniae [6]): 25 mm
zone of inhibition at 100 µg/disc (Proteus vulgaris [7]): 24 mm
zone of inhibition at 200 µg/disc (Proteus vulgaris [8]): 28 mm
zone of inhibition at 100 µg/disc (Fusarium solani [9]): 34 mm
zone of inhibition at 200 µg/disc (Fusarium solani [10]): 37 mm
zone of inhibition at 100 µg/disc (Curvularia lunata [11]): 32 mm
zone of inhibition at 200 µg/disc (Curvularia lunata [12]): 35 mm
zone of inhibition at 100 µg/disc (Aspergillus niger [13]): 30 mm
zone of inhibition at 200 µg/disc (Aspergillus niger [14]): 33 mm
MIC (Staphylococcus aureus [15]): 100 µg/mL (≈ 270 µM)
MIC (Bacillus subtilis [16]): 50 µg/mL (≈ 135 µM)
MIC (Klebsiella pneumoniae [17]): 100 µg/mL (≈ 270 µM)
MIC (Proteus vulgaris [18]): 100 µg/mL (≈ 270 µM)
MIC (Fusarium solani [19]): 100 µg/mL (≈ 270 µM)
MIC (Curvularia lunata [20]): 100 µg/mL (≈ 270 µM)
MIC (Aspergillus niger [21]): 100 µg/mL (≈ 270 µM)
inhibition [22]: 34.6%
inhibition [23]: 33.8%
inhibition [24]: 32.4%

From ChEMBL document CHEMBL1177891, “Synthesis and bioassay of pyrrolyl oxazolines and thiazolines” (2010)
